For one data set, the target named is T1, chicken PD-1 protein (Gallus gallus, UniProt A0A1L1RYS1).
T1 sequence (A0A1L1RYS1 1-304): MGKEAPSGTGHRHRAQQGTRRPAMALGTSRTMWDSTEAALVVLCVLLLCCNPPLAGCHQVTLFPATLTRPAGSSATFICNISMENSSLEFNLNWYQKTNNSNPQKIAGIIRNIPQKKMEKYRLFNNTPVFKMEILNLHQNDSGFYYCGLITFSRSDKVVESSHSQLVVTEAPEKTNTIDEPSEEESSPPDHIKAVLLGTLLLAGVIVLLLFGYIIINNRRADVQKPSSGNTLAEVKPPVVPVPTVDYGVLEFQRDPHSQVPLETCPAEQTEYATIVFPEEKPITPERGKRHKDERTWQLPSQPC
The data set can be described thus: MST affinity of peptides for chicken PD-1 protein. It is filed as binding. The method, boiled down:
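Chicken PD-1 protein labelled with a BLUE-NHS amine-reactive dye, then mixed in equal volumes with each peptide from a 2-fold dilution series in PBS (pH 7.4), 1800 to 0.054 nM. Incubated about 5 min, loaded into standard capillaries and read at once by microscale thermophoresis. Chicken PD-L1 protein (100 nM) as positive control. KD reported as the mean of 3 independent experiments.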

A further data set deals with DT40 cells. In words: MTT cell viability assay. Format: cell-based, chicken. Conditions: 10 to 500 nM peptide, 24 h, OD450.

Results on 1 sequence are retold here after article PMC11533547 (Poultry Science, 2024).

pKd: −log10 of the molar value. No end group written: not given here.

DAGLYHCLIEYGGADYKTINLK [gDK2-3] had a negative-log Kd (pKd) on chicken PD-1 protein of 8.01. In the data set on DT40 cells, the “cell viability (cytotoxicity)” value is on record as “no significant effect on cell viability”.
